{"source": "ChEMBL document CHEMBL2046325", "about": "“Synthesis and SAR-study for novel arylpiperazine derivatives of 5-arylidenehydantoin with α₁-adrenoceptor antagonistic properties” (Bioorg Med Chem, 2012)", "key": {"[1]": {"biological_target": "T1, Adrenergic receptor alpha-1 (Rattus norvegicus, UniProt P15823+P23944+P43140)", "T1 sequence (P15823 whole entry)": "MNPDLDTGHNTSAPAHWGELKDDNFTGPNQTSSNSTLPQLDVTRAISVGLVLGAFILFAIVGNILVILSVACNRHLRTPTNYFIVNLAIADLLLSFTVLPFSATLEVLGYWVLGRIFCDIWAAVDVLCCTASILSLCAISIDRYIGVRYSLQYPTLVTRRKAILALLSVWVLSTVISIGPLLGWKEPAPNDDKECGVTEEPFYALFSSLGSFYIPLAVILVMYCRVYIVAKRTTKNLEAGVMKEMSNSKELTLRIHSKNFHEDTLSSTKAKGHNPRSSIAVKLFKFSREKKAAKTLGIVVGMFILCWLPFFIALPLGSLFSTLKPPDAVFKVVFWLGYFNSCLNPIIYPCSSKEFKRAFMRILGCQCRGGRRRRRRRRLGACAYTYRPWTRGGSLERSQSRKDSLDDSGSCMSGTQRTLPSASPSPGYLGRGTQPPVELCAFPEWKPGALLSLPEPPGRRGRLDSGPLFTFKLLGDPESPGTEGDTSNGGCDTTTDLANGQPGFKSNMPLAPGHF", "T1 sequence (P23944 whole entry)": "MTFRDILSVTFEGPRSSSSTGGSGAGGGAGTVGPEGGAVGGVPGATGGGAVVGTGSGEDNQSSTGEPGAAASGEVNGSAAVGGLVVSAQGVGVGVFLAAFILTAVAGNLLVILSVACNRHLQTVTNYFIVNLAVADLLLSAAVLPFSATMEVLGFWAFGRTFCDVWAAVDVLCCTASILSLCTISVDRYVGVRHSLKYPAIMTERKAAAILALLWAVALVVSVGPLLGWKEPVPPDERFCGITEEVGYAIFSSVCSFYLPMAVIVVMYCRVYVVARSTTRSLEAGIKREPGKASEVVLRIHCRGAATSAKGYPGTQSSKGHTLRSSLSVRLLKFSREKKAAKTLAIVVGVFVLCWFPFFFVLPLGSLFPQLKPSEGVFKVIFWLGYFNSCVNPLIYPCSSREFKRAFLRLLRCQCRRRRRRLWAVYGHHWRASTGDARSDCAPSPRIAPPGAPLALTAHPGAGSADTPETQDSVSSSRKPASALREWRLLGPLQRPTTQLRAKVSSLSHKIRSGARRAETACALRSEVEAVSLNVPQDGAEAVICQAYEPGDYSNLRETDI", "T1 sequence (P43140 whole entry)": "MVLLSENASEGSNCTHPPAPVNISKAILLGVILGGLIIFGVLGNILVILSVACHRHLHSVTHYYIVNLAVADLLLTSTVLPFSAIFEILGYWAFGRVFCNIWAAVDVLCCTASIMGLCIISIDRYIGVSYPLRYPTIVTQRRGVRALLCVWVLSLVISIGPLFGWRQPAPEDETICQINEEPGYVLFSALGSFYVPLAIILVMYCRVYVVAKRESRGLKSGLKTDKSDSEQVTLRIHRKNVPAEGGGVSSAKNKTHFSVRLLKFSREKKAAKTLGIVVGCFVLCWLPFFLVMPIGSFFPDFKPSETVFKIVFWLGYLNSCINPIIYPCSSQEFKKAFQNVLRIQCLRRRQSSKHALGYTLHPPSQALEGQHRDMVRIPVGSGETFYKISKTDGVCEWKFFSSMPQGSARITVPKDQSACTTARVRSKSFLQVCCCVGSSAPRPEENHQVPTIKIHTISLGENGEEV", "assay": "Competitive antagonist activity at alpha1 adrenoceptor in Wistar rat denuded thoracic aorta rings assessed as inhibition of phenylephrine-induced contractions after 20 mins", "format": "functional, tissue-based", "procedure,_shortened": "(§1)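 Male Wistar rats (200-350 g) anaesthetised with thiopental sodium (75 mg/kg ip). Endothelium-denuded thoracic aortic rings, about 4 mm, held in Krebs-Henseleit at 37 °C, pH 7.4, gassed O2/CO2 19:1. Cumulative phenylephrine curves run over 3×10⁻⁹–3×10⁻⁶ M, before and after 20 min with one antagonist concentration per ring (3–4 levels), 60 min recovery between curves. Schild pA2 used if slope is unity, otherwise pKB; ≥5 experiments.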"}, "[2]": {"biological_target": "Adrenergic receptor alpha-1 (Rattus norvegicus) (UniProt P15823+P23944+P43140)", "assay": "Antagonist activity at alpha1 adrenoceptor in Wistar rat denuded thoracic aorta rings assessed as inhibition of phenylephrine-induced contraction after 20 mins", "format": "functional, tissue-based", "procedure,_shortened": "as §1"}, "[3]": {"biological_target": "T1, Adrenergic receptor alpha-1", "assay": "Displacement of [3H]prazosin from alpha1 adrenoceptor in rat cerebral cortex after 30 mins by beta scintillation counting", "format": "tissue-based", "procedure,_shortened": "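Rat cerebral cortex homogenized in 50 mM Tris-HCl, pH 7.6, centrifuged twice at 20000 × g and resuspended at 10 mg wet weight/ml. Tissue incubated with [3H]-prazosin (19.5 Ci/mmol) and test compound for 30 min at 25 °C. Samples filtered on GF/B and counted by scintillation; three-parameter logistic fit of percent binding.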"}}, "data": [{"smiles": "COc1ccc(/C=C2\\NC(=O)N(CC(O)CN3CCN(c4ccccc4OC)CC3)C2=O)cc1OC.Cl", "note": "(racemic)", "values": [{"measurement": "pA2", "setting": "[1]", "value": 7.56}, {"measurement": "inhibition", "setting": "[2]", "value": "Dose-dependent effect"}, {"measurement": "Ki", "setting": "[3]", "value": 44.5, "unit": "nM"}]}, {"smiles": "CCOc1ccccc1N1CCN(CC(O)CN2C(=O)N/C(=C\\c3cccc(OC)c3OC)C2=O)CC1.Cl", "note": "(racemic)", "values": [{"measurement": "inhibition", "setting": "[2]", "value": "Dose-dependent effect"}, {"measurement": "pKb", "setting": "[2]", "value": 7.53}, {"measurement": "Ki", "setting": "[3]", "value": 72.1, "unit": "nM"}]}, {"smiles": "COc1ccccc1N1CCN(CC(O)CN2C(=O)N/C(=C\\c3ccc(Cl)cc3)C2=O)CC1.Cl", "note": "(racemic)", "values": [{"measurement": "inhibition", "setting": "[2]", "value": "Dose-dependent effect"}, {"measurement": "pKb", "setting": "[2]", "value": 7.58}, {"measurement": "Ki", "setting": "[3]", "value": 86.3, "unit": "nM"}]}, {"smiles": "COc1ccccc1N1CCN(CC(O)CN2C(=O)N/C(=C\\c3cccc(OC)c3OC)C2=O)CC1.Cl", "note": "(racemic)", "values": [{"measurement": "pA2", "setting": "[1]", "value": 7.55}, {"measurement": "inhibition", "setting": "[2]", "value": "Dose-dependent effect"}, {"measurement": "Ki", "setting": "[3]", "value": 70, "unit": "nM"}]}, {"smiles": "COc1ccc(/C=C2\\NC(=O)N(CC(O)CN3CCN(c4ccccc4OC)CC3)C2=O)c(OC)c1.Cl", "note": "(racemic)", "values": [{"measurement": "inhibition", "setting": "[2]", "value": "Dose-dependent effect"}, {"measurement": "pKb", "setting": "[2]", "value": 8.95}, {"measurement": "Ki", "setting": "[3]", "value": 52.2, "unit": "nM"}]}, {"smiles": "Cl.O=C1N/C(=C\\c2ccc(Cl)cc2)C(=O)N1CC(O)CN1CCN(c2ccccc2)CC1", "note": "(racemic)", "values": [{"measurement": "Ki", "setting": "[3]", "value": 3700, "unit": "nM"}]}, {"smiles": "CCOc1ccccc1N1CCN(CC(O)CN2C(=O)N/C(=C\\c3ccc(N(C)C)cc3)C2=O)CC1.Cl", "note": "(racemic)", "values": [{"measurement": "Ki", "setting": "[3]", "value": 8700, "unit": "nM"}]}, {"smiles": "CCOc1ccccc1N1CCN(CC(O)CN2C(=O)N/C(=C\\c3ccc(OC)cc3OC)C2=O)CC1.Cl", "note": "(racemic)", "values": [{"measurement": "Ki", "setting": "[3]", "value": 231, "unit": "nM"}]}, {"smiles": "CCOc1ccccc1N1CCN(CC(O)CN2C(=O)N/C(=C\\c3ccccc3)C2=O)CC1.Cl", "note": "(racemic)", "values": [{"measurement": "inhibition", "setting": "[2]", "value": "Dose-dependent effect"}, {"measurement": "pKb", "setting": "[2]", "value": 7.66}, {"measurement": "Ki", "setting": "[3]", "value": 91.4, "unit": "nM"}]}, {"smiles": "COc1ccccc1N1CCN(CC(O)CN2C(=O)N/C(=C\\c3ccc(N(C)C)cc3)C2=O)CC1.Cl", "note": "(racemic)", "values": [{"measurement": "Ki", "setting": "[3]", "value": 834.9, "unit": "nM"}]}, {"smiles": "COc1cccc(/C=C2\\NC(=O)N(CC(O)CN3CCN(c4ccccc4)CC3)C2=O)c1OC.Cl", "note": "(racemic)", "values": [{"measurement": "Ki", "setting": "[3]", "value": 318.8, "unit": "nM"}]}, {"smiles": "CCOc1ccccc1N1CCN(CC(O)CN2C(=O)N/C(=C\\c3ccc(Cl)cc3)C2=O)CC1.Cl", "note": "(racemic)", "values": [{"measurement": "inhibition", "setting": "[2]", "value": "Dose-dependent effect"}, {"measurement": "pKb", "setting": "[2]", "value": 9.01}, {"measurement": "Ki", "setting": "[3]", "value": 59.1, "unit": "nM"}]}, {"smiles": "COc1ccc(/C=C2\\NC(=O)N(CC(O)CN3CCN(c4ccccc4)CC3)C2=O)cc1OC.Cl", "note": "(racemic)", "values": [{"measurement": "Ki", "setting": "[3]", "value": 197.6, "unit": "nM"}]}, {"smiles": "COc1ccccc1N1CCN(CC(O)CN2C(=O)N/C(=C\\c3ccccc3)C2=O)CC1.Cl", "note": "(racemic)", "values": [{"measurement": "Ki", "setting": "[3]", "value": 285.9, "unit": "nM"}]}]}
